Test results from the RNAGym collection of RNA variant scans (doi:10.1038/s41586-018-0170-7).

B1: tRNA (parent)
chain: GUUCCGUUGGCGUAAUGGUAACGCGUCUCCCUCCUAAGGAGAAGACUGCGGGUUCGAGUCCCGUACGGAACG

Variants of: B1
Assay: yeast fitness, log relative to wild type (ln ratio); higher = fitter; tRNA-Arg(CCU), competitive growth, 37 C, 1 M NaCl
Summary of the method: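 Two independent transformations put a combinatorial tRNA-Arg(CCU) variant library on a HIS3 centromeric plasmid into BY4742 lacking the chromosomal gene. Pools were grown in SC-HIS at 30 °C for 4 generations, then in SC-HIS 1M NaCl at 37 °C for ~6.5 generations (~26.5 h), with three outputs taken per input. Fitness compares a genotype's generations with the wild type's as a natural log ratio. Those generations are OD-scaled log2 output/input frequencies, inverse-variance weighted across replicates, from 125 bp paired-end Illumina counts.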

In order of falling “yeast fitness (ln)” value:
1. U2G G6A A43C C46U C66U A70U  -0.000672
2. U2G G6A C46U C66U A69G A70U  -0.00305
3. U2G G6A  -0.00406
4. U2G G6A C27U A43C C46U C66U A70U  -0.0122
5. U2G G6A A43C C66U A70U  -0.0213
6. U2G G6U  -0.0233
7. U2G G6A C46U  -0.0244
8. U2G G6U A43C C46U C66A A69G A70U  -0.0302
9. U2G G6A C27U  -0.0425
10. U2G G6A A43C C46U  -0.0442
11. U2G G6A C27U C46U  -0.0462
12. U2G G6A C71U  -0.0566
13. U2G G6A C27U A43C C46U  -0.0569
14. U2G G6A A43C C46U C66A A69G A70U  -0.0569
15. U2G G6A C46U C66U  -0.0595
16. U2G G6A C66A A69G A70U  -0.0595
17. U2G G6A C27U C66U A69G A70U  -0.0719
18. U2G G6A A43C C46U C66A A70U  -0.0808
19. U2G G6A A43C  -0.0921
20. U2G G6A C46U C66A  -0.093
21. U2G G6A C66U  -0.0956
22. U2G G6A C27U C46U A70G  -0.0986
23. U2G G6A C27U A43C C46U C66U  -0.102
24. U2G G6A C27U C46U A70U  -0.106
25. U2G G6A C66A  -0.111
26. U2G G6A C27U A70G  -0.112
27. U2G G6A A69G C71U  -0.113
28. U2G G6A C27U A43C C46U C66A A70U  -0.115
29. U2G G6A C46U A69G A70G  -0.115
30. U2G G6A C27U A43C A70U  -0.119
31. U2G G6A C66A A70U C71U  -0.123
32. U2G G6A A43C C46U A69G A70U  -0.123
33. U2G G6A C27U C66A A70U  -0.126
34. U2G G6A C27U C46U C71U  -0.128
35. U2G G6A C27U A43C C46U C66A A70G  -0.132
36. U2G G6A C27U C46U A69G A70U  -0.133
37. U2G G6A C27U C46U C66A A69G A70U  -0.134
38. U2G G6A C27U C46U C66A A69G A70G  -0.134
39. U2G G6A C27U C46U C66A A70U  -0.134
40. U2G G6A A69G  -0.135
41. U2G G6U A43C C46U A70G  -0.138
42. U2G G6A A69G A70G  -0.139
43. U2G G6A C27U C46U A70U C71U  -0.143
44. U2G G6A C27U A43C C46U C66U A70G  -0.143
45. U2G G6A A43C C66U A70G  -0.147
46. U2G G6A A43C C46U C66U A70G C71U  -0.149
47. U2G G6A C46U C71U  -0.149
48. U2G G6A C27U C66A A70G  -0.15
49. U2G G6A A43C C46U C71U  -0.151
50. U2G G6A A43C C66A A69G A70G C71U  -0.154
51. U2G G6A C27U C46U C66A A70G  -0.16
52. U2G G6A C46U C66U A69G  -0.163
53. U2G G6A C27U C46U C66U A70G C71U  -0.165
54. U2G G6A C27U A43C A69G A70G  -0.168
55. U2G G6A A43C C46U C66A A70G  -0.169
56. U2G G6A A43C A70U C71U  -0.169
57. U2G G6A A43C C46U A69G A70G  -0.169
58. U2G G6U A43C C71U  -0.17
59. U2G G6A C27U C46U C66U C71U  -0.17
60. U2G G6A C66A A70G C71U  -0.17
61. U2G G6A A43C A69G A70U  -0.171
62. U2G G6A C27U C46U A69G C71U  -0.174
63. U2G G6A C27U C46U A69G A70G  -0.174
64. U2G G6A A43C C46U C66U A70U C71U  -0.175
65. U2G G6U A43C C46U A69G A70G  -0.183
66. U2G G6A A43C A69G A70G  -0.185
67. U2G G6U A43C C46U C66U A70G  -0.185
68. U2G G6A C27U A43C A70G  -0.186
69. U2G G6A A43C C66U A70G C71U  -0.186
70. U2G G6A C27U A43C C46U C66A A69G A70U  -0.187
71. U2G G6A C46U C66U A69G A70G C71U  -0.188
72. U2G G6A C27U A43C C46U C66A  -0.189
73. U2G G6U A43C C46U C66U  -0.191
74. U2G G6A C46U C66A A69G A70G C71U  -0.193
75. U2G G6A C27U A43C C46U C66U A70G C71U  -0.194
76. U2G G6A C27U C46U A69G A70G C71U  -0.194
77. U2G G6U A43C C46U A69G A70U  -0.194
78. U2G G6A C27U A43C C71U  -0.197
79. U2G G6A A43C C66A A70G C71U  -0.198
80. U2G G6U A43C C46U C71U  -0.198
81. U2G G6A C27U A43C C66A C71U  -0.2
82. U2G G6A C27U A43C C46U A70G C71U  -0.201
83. U2G G6A C27U C66U A70G C71U  -0.203
84. U2G G6A A43C C46U C66U A70G  -0.205
85. U2G G6U A43C C46U C66A  -0.205
86. U2G G6A C27U C46U A70G C71U  -0.207
87. U2G G6A C46U A69G A70U  -0.21
88. U2G G6A A43C C46U C66U C71U  -0.212
89. U2G G6A C27U C46U C66A C71U  -0.213
90. U2G G6A C66A A69G A70G C71U  -0.213
91. U2G G6A C27U C46U C66U A69G  -0.215
92. U2G G6U A43C A70U C71U  -0.215
93. U2G G6A C27U A70G C71U  -0.216
94. U2G G6A C27U A43C C46U A69G C71U  -0.22
95. U2G G6A C27U A43C A70G C71U  -0.221
96. U2G G6A C27U C46U C66A A70G C71U  -0.221
97. U2G G6U A43C C46U A69G A70G C71U  -0.223
98. U2G G6U A43C A69G A70U  -0.227
99. U2G G6U A43C C46U A70G C71U  -0.229
100. U2G G6A A43C C46U C66U A69G A70G C71U  -0.229
101. U2G G6A C27U A43C C66A A70G C71U  -0.23
102. U2G G6A A43C C66U A69G A70U  -0.235
103. U2G G6U A43C A69G A70G  -0.237
104. U2G G6A C27U A69G  -0.24
105. U2G G6U A43C C46U C66U A70G C71U  -0.241
106. U2G G6U A43C C46U C66A A69G A70G  -0.242
107. U2G G6A C27U A43C A70U C71U  -0.242
108. U2G G6A C27U C66U A69G A70G  -0.243
109. U2G G6A C27U C66A A70U C71U  -0.244
110. U2G G6A C27U C66A A69G A70G C71U  -0.249
111. U2G G6A C66U A70G C71U  -0.253
112. U2G G6A A43C C66U A69G A70G  -0.257
113. U2G G6U A43C C46U C66U A70U  -0.263
114. U2G G6U A43C C66A A70G C71U  -0.265
115. U2G G6A A69G A70U  -0.265
116. U2G G6A C27U C66U A69G A70G C71U  -0.272
117. U2G G6A C46U A69G A70U C71U  -0.272
118. U2G G6A C27U C46U C66U A69G C71U  -0.277
119. U2G G6A C27U A43C A69G A70U  -0.279
120. U2G G6U A43C C66U A70U  -0.279
121. U2G G6A C27U A43C C46U C66A A69G C71U  -0.283
122. U2G G6A C27U A70U  -0.283
123. U2G G6A C27U C66A A69G A70U  -0.287
124. U2G G6A C27U A43C C66U A69G A70G  -0.3
125. U2G G6A A43C C46U C66U A69G C71U  -0.303
126. U2G G6A A43C C66U A69G A70G C71U  -0.304
127. U2G G6U A43C C46U C66U C71U  -0.309
128. U2G G6U A43C C66A A69G A70G C71U  -0.315
129. U2G G6A C27U A43C C66U A69G A70U  -0.326
130. U2G G6A A43C C66A A69G A70U C71U  -0.329
131. U2G G6A A43C C66A A70U C71U  -0.33
132. U2G G6U A43C C46U A70U  -0.337
133. U2G G6U A43C C66U A70G  -0.338
134. U2G G6A C27U A43C C66U A70U C71U  -0.339
135. U2G G6A A43C C66A C71U  -0.347
136. U2G G6A A43C C46U A69G A70U C71U  -0.347
137. U2G G6A C46U C66U A70G C71U  -0.35
138. U2G G6A C27U A43C C66U A69G C71U  -0.35
139. U2G G6U A43C C66A A69G A70U C71U  -0.355
140. U2G G6A C27U C66U A70U C71U  -0.364
141. U2G G6A A43C A69G C71U  -0.364
142. U2G G6A C27U A43C C46U C66U A69G C71U  -0.377
143. U2G C66U A69G A70U C71U  -0.381
144. U2G G6A A43C C46U C66A A69G A70U C71U  -0.381
145. U2G G6A C27U A43C C46U A69G A70U C71U  -0.384
146. U2G G6A C27U C46U C66A A69G A70U C71U  -0.385
147. U2G G6A C27U A43C C66U A69G A70G C71U  -0.386
148. U2G G6A C27U A43C A69G C71U  -0.391
149. U2G G6A C27U C46U C66U A69G A70U C71U  -0.394
150. U2G G6U A43C C66U A70G C71U  -0.397
151. U2G G6A C27U C66U A69G A70U C71U  -0.4
152. U2G G6U A43C A69G C71U  -0.402
153. U2G G6U A43C C66U C71U  -0.405
154. U2G G6A A43C C66U A69G A70U C71U  -0.407
155. U2G G6U A43C C66U A69G C71U  -0.408
156. U2G G6A C27U C66U A69G C71U  -0.409
157. U2G G6A C27U A43C C46U C66U A69G  -0.415
158. U2G G6A C27U A43C C46U C66U A69G A70U C71U  -0.433
159. U2G G6A C27U A43C C66U A69G A70U C71U  -0.434
160. U2G G6A C46U C66U A69G A70G  -0.442
161. U2G G6A C46U A70U C71U  -0.449
162. U2G G6U A43C C46U C66A A69G C71U  -0.462
163. U2G G6U A43C C66U A70U C71U  -0.464
164. U2G G6U A43C C66U A69G A70U C71U  -0.468
165. U2G G6A A43C C66U A70U C71U  -0.49
166. U2G G6A C27U C66A A69G A70U C71U  -0.499
167. U2G G6A C27U A43C A69G A70U C71U  -0.502
